Sampled rows, rich in hits. Any-hit rate of the full collection: about 9.4%.
CSC inhib = blocks cancer stem cells | inhibition, % at 7.5 µM | cancer stem cell-like cells viability, luminescence | 300,000 tested, 1.1% active | AID 2717; in the data active means inhibition above about 75%; inconclusive means no clear call, values can overlap the other calls; tested in HMLE shEcad cells
Lmaj promast = inhibitors of Leishmania major promastigote growth. Leishmania major promastigotes, resazurin fluorescence viability. inhibition, % at 10 µM. 200,000 tested, 9% active. AID 1063; in the data active means inhibition above about 50%;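 further: promastigotes grown with compound for 44 hours at 28 °C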
T cruzi inh = blocks replication of Trypanosoma cruzi; T. cruzi beta-gal in NIH3T3, luminescence, 90 h; inhibition, % (test concentration not listed); 300,000 tested, 1.4% active; AID 1885;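 active means mean inhibition across valid replicates above about 55%, limit read from the data; inconclusive means mean below that limit but half or more replicates reach it; inactive means mean below it, under half of replicates reach it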;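 further: signal also drops with host cell toxicity which is not excluded here; 0% = plate median of DMSO wells and 100% = zero luminescence signal; higher percent means less beta-gal luminescence so fewer parasites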
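System: mouse NIH/3T3 fibroblasts infected with β-gal-expressing T. cruzi Tulahuen C4 / Input: NIH/3T3 cells, 5,000 per well / Buffer or medium: Low-serum DMEM with 2% FBS / Probe or stimulus: 5000 reporter trypomastigotes per well / Schedule: ≥90 h infection period, 3 h prior cell attachment / Measured by: GalScreen luminescence, 60 min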
Mdm2 MdmX PPI = inhibitors of human Mdm2/MdmX interaction. O15151+Q00987. SaOS-2 split-luciferase Mdm2/MdmX complementation, luminescence. inhibition, % at 8 µM. 330,000 tested, 3% active. AID 485346;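 active means inhibition of at least 50% at 8 µM in the primary screen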
Target sequence (O15151 whole entry, looked up): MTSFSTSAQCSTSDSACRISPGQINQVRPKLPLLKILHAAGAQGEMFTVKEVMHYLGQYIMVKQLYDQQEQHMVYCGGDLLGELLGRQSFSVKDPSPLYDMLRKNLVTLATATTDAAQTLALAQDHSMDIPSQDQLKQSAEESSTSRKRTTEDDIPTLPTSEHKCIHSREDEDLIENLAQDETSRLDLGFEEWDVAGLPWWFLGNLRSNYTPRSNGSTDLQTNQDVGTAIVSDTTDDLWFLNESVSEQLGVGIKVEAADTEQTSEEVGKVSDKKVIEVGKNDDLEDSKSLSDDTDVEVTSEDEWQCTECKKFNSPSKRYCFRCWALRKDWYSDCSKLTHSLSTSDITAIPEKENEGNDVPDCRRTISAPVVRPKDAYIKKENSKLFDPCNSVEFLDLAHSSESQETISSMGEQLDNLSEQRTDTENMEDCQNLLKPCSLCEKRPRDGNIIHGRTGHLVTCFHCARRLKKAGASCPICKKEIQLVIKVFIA
Target sequence (Q00987 whole entry, looked up): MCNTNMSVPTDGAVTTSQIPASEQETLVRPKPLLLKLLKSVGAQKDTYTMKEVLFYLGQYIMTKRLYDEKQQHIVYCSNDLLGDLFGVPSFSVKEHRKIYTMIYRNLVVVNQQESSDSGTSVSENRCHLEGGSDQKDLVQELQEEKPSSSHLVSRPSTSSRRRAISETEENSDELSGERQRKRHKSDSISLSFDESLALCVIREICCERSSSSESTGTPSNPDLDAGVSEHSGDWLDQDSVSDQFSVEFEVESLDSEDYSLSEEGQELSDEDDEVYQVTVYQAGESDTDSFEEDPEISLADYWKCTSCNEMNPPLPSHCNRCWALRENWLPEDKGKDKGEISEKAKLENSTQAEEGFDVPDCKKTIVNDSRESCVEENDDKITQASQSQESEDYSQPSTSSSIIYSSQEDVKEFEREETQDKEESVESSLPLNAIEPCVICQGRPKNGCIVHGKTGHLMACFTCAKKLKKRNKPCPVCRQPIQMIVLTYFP
SKKanGAS inh = SKKanGAS growth inhibition | AID 1662 | 300,000 tested, 1.3% active | inhibition, % at 7.5 µM | S. pyogenes SKKanGAS, kanamycin growth, BacTiter-Glo, 6 h;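 active means mean replicate score, as percent of positive control median, at least 50; inconclusive means mean below 50 but one replicate at or above 50; inactive means mean and every replicate below 50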;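 further: strain carries kanamycin resistance gene driven by streptokinase promoter and grows in 40 µg/ml kanamycin; loss of luminescence reflects streptokinase promoter inhibition or plain growth inhibition; 0% = median of DMSO wells and 100% = positive control at its reference dose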
Beta apoptosis = blocks beta cell apoptosis. protection from apoptosis, % (no concentration beside the values). INS-1E cytokine-induced death, ATP luminescence, 48 h; percent of positive-control rescue, neutral wells zero. 300,000 tested, 0.8% active;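 active means Every replicate reaches about 75%, or at least half do and their mean reaches it too, limit read from the data; inconclusive means At least half of replicates reach the limit but their mean does not; inactive means Under half of replicates reach the limit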;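 further: 0% = cytokine-treated negative control wells and 100% = positive control rescue; higher means more ATP so stronger rescue from cytokine killing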
Mdm2 MdmX conf = confirmation of human Mdm2/MdmX interaction inhibitors | shares compounds with Mdm2 MdmX PPI | Mdm2-MdmX binding, luminescent assay | inhibition, % at 8 µM | 10,000 tested, 55% active; in the data active means inhibition above about 40%
Full FLuc ctr = inhibits full-length luciferase, flagging false Mdm2/MdmX hits. 6,200 tested, 77% active. inhibition, % at 8 µM. SaOS-2 full-length luciferase counterscreen, luminescence. AID 504607. shares compounds with Mdm2 MdmX PPI;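 active means mean inhibition at 8 µM reaching about 37%, which flags the compound as non-specific, limit read from the data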;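 further: p53-null SaOS-2 cells with luciferase driven by a doxycycline-inducible promoter; compound on cells about two nights before reading with doxycycline added after day one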
* hit, by the source's call; ? = inconclusive; nt = no result shown.

SMILES	CSC inhib	Lmaj promast	T cruzi inh	Mdm2 MdmX PPI	SKKanGAS inh	Beta apoptosis	Mdm2 MdmX conf	Full FLuc ctr
Cc1cc(C)nc(NC(=NCCc2c[nH]c3ccccc23)NC(=O)C(C)(C)C)n1	4.3	nt	60.8*	52.0*	30.0	-0.1	16.8	nt
COC(=O)[C@@]1(Cc2ccccc2)[C@H]2C(=O)N(Cc3ccccc3)C(=O)[C@H]2[C@H]2CN=C(SCc3ccc(C)cc3)N21	nt	nt	nt	57.8*	nt	nt	65.5*	46.4*
COc1ccccc1NS(=O)(=O)NC(=O)c1cn(C)c2ccccc12	12.8	nt	2.4	16.2	-3.1	-3.7	nt	nt
Cc1ccc(C)c(N2CCN(C(=O)C(Cc3ccccc3)n3cccc3)CC2)c1 (stereo not given)	29.9	21.7	46.0	50.1*	14.5	-1.8	27.5	nt
Cc1c(CN2CCC(CO)(CCOc3ccccc3)CC2)[nH]c2c(Cl)cccc12	48.2	100.1*	53.2	86.8*	3.5	12.3	53.8*	64.1*
COc1ccccc1N(C(=O)CCl)c1cn(C(C)=O)c2ccccc12	16.7	nt	6.3	96.1*	4.9	4.8	100.1*	52.4*
O=C(N/N=C/c1c(Cl)cccc1Cl)c1n[nH]c2c1CCCC2	-3.6	36.0	21.8	-78.1	-22.9	6.7	nt	nt
Cc1ccc(C(=O)c2no[n+]([O-])c2C(=O)c2ccc(C)cc2)cc1	36.1	-2.7	12.1	50.7*	7.0	3.7	8.8	nt
CC(=O)OC[C@]12CC[C@H]3[C@@](C)(CC[C@H]4C(C)(C)CCC[C@]34C)[C@@H]1C[C@@H](C1=CC(=O)O[C@@H]1OC(C)=O)O2	125.5*	nt	nt	100.5*	nt	91.7*	98.7*	2.2
CCN(CC)C(=O)C1CCCN(Cc2ccccc2)C1 (stereo not given)	-1.3	-0.3	15.8	2.2	-2.8	-13.2	nt	nt
Cc1cccc(-n2ncc(C(=O)NC3CCCC3)c2C2CCN(C(=O)OC(C)(C)C)CC2)c1	-10.0	nt	24.1	6.5	-0.2	-2.1	nt	nt
BrC(=C\c1ccccc1)/C=N/Nc1nc2ccccc2[nH]1	37.1	9.9	-17.2	8.6	29.4	0.8	nt	nt
O=C(Cn1cc(F)c(=O)[nH]c1=O)NCCO	nt	-2.3	-1.4	-8.1	-14.8	-4.7	nt	nt
CC(C)Nc1ncnc2ccc(Br)cc12	2.1	42.9	-44.8	67.1*	2.7	29.4	68.0*	24.8
CN1CCN(CCCCC(=O)c2ccccc2)CC1	35.5	1.7	4.7	17.8	-2.4	-7.4	nt	nt
Cc1c(NC(=S)NC(=O)c2ccc(-c3ccc(Cl)cc3)o2)cccc1C(=O)O	nt	-4.5	-7.8	26.4	12.7	-26.6	nt	nt
COc1ccccc1C(=O)NCCC(=O)NCC1CCCCC1	9.6	nt	nt	6.0	nt	-5.2	nt	nt
Cc1nn(CC(=O)NNC(=O)c2cccc(Br)c2)c(C)c1[N+](=O)[O-]	-10.2	nt	-16.4	25.2	3.1	nt	nt	nt
O=C(c1ccc(S(=O)(=O)c2cccc(Cl)c2)c([N+](=O)[O-])c1)N1CCN(c2ccccn2)CC1	51.1	13.4	5.8	73.5*	4.6	-5.6	67.8*	58.1*
C=CCn1c(SCC(=O)Nc2cc(C)on2)nc2sc3c(c2c1=O)CCCC3	nt	1.3	nt	61.1*	nt	12.7	32.7	nt
CC1CCCC(NC(=S)Nc2ccc(SC(F)F)cc2)C1C (stereo not given)	?	17.4	18.2	90.2*	108.2*	24.5	9.1	nt
CCCc1cc(=O)[nH]c(SCC(=O)c2c(N)n(C3CC3)c(=O)[nH]c2=O)n1	nt	nt	nt	96.3*	nt	0.6	13.6	nt
COc1ccc(/C=N/n2cnc3c([nH]c4ccc(F)cc43)c2=O)cc1CN1CCCC1	36.4	nt	37.3	100.4*	-7.1	5.7	57.3*	51.2*
O=S(=O)(c1ccc(-c2n[nH]c(=S)o2)cc1)N1CCCC1	-2.9	nt	-4.8	6.0	3.5	-6.7	nt	nt
O=C(Nc1ccc(N2CCN(C(=O)c3ccco3)CC2)cc1)c1ccc2c(c1)OCO2	-9.0	-1.0	-12.7	10.0	-9.1	1.1	nt	nt
SMILES	CSC inhib	Lmaj promast	T cruzi inh	Mdm2 MdmX PPI	SKKanGAS inh	Beta apoptosis	Mdm2 MdmX conf	Full FLuc ctr
Nc1ncnc(NCc2ccccc2)c1[N+](=O)[O-]	-18.1	3.0	-15.3	26.2	-2.1	-4.9	nt	nt
CCOc1ccc(NC(=O)COc2ccc(C(=O)NCC3CCCO3)cc2OC)cc1 (stereo not given)	nt	nt	nt	-12.4	nt	4.4	nt	nt
CCc1cc(C(=O)N2CCN(C(=O)c3ccco3)CC2)sc1C	-9.3	nt	-12.4	-12.3	6.3	-6.0	nt	nt
COc1ccc(CN(C)C(=O)c2cc(-c3ccccc3)nc3ccc(C)cc23)c(OC)c1OC	37.8	nt	25.4	65.2*	4.9	4.9	31.3	nt
NS(=O)(=O)c1ccc(NC2=CC(=O)C(=O)c3ccccc32)cc1	60.9	nt	8.6	30.0	13.9	63.7	nt	nt
CN(C)CCCn1c(=O)n(C2CCCCC2)c(=O)c2c3c(sc21)CCCCC3	16.2	nt	41.0	89.7*	-10.7	21.7	72.2*	66.1*
COc1ccc(/C=C/c2c([N+](=O)[O-])c(=O)n(C)c(=O)n2C)c(OC)c1	-3.1	10.6	0.3	15.2	25.6	-23.4	nt	nt
Cc1ccc([N+](=O)[O-])cc1NC(=O)Nc1onc(C)c1C	-14.0	nt	7.8	17.1	4.2	7.8	nt	nt
CC1(C)Cc2c(c(-c3ccco3)nc3sc4c(NCCN5CCOCC5)ncnc4c23)CO1	27.5	11.4	-37.5	50.9*	-0.8	4.8	8.2	nt
CCN(CC)CCNC(=O)C1CCN(S(=O)(=O)c2c(C)noc2/C=C/c2ccccc2F)CC1	-5.9	nt	0.0	56.4*	-2.9	5.2	23.8	nt
COc1ccc(N2CCN(Cc3cc(=O)oc4cc(-c5ccccc5)c(O)cc34)CC2)cc1	-5.9	-7.0	-3.5	88.9*	12.2	34.5	59.0*	22.3
COC(=O)[C@@]1(Cc2ccc(F)cc2)[C@H]2c3cc(C(=O)N(C)C)n(CCc4ccc(OC)c(Br)c4)c3C[C@H]2CN1C(=O)c1ccccc1	21.3	44.5	-3.2	67.1*	27.4	-1.1	29.6	nt
CCCCCOc1ccc(C(=O)CCC(=O)N2CCCC2)cc1	13.2	nt	-3.5	8.6	9.1	1.5	nt	nt
O=C(COc1cccc2cccnc12)Nc1ccccc1N1CCOCC1	-12.0	3.6	-9.1	15.1	-4.6	-14.0	nt	nt
CC1(NC(=O)c2cc(Cl)nc3ccccc23)CCS(=O)(=O)C1 (stereo not given)	-12.3	nt	nt	16.6	nt	-0.8	nt	nt
COc1cccc2oc3ccc(C#CC4(N)CCCCC4)cc3c(=O)c12	30.1	nt	17.1	96.4*	14.6	4.5	-8.4	nt
COc1ccc(/C=C(\C#N)c2nc3ccc(C)cc3[nH]2)cc1Oc1ccc(C(F)(F)F)cc1[N+](=O)[O-]	21.9	0.6	-2.4	83.2*	4.7	43.1	11.8	nt
Cc1[nH]c2ccccc2c1C(c1ccccn1)N1CCCC1 (stereo not given)	13.5	20.4	1.0	30.9	-0.9	-2.7	nt	nt
Cc1cc2sc3ccc(C#CC4(O)CCCCC4)cc3c(=O)c2cc1C	0.5	nt	14.8	94.4*	24.7	8.0	96.8*	54.3*

Assay outcomes deposited in PubChem by several laboratories.
